# Source: PubChem BioAssay (several laboratories)
# MPTP block – mitochondrial permeability transition pore inhibitors, primary screen, biochemical, isolated mouse mitochondria, absorbance. Ca2+ swelling absorbance, 30 min. inhibition, % at 10 µM. actives 1.4% (n = 360,000). AID 602449, 2012;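 active means inhibition of 50% or more, scaled per plate between neutral and stimulator controls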;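 further: 0% = DMSO wells given calcium and 100% = 1 mM EGTA wells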
# Hep lipid drop – inhibitors of hepatocyte lipid droplet formation, primary screen, imaging, high-throughput imaging, BODIPY stain; actives 0.4% (n = 240,000); AML12 mouse hepatocytes, oleate lipid droplets; inhibition, % at 6.5 µM;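 active means lipid droplet intensity inhibited by at least 50%, with more than 500 cells counted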
#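 Test system: AML12 hepatocytes (mouse); reagent: oleate loading, 100 µM; dosing: one dose, 6.5 µM compound; incubation: overnight exposure; signal: fluorescence imaging, 20x objective, two fields per well; read-out basis: % inhibition of corrected integrated BODIPY droplet signal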
# aDG glyco act – activators of alpha-DG glycosylation, primary screen, uHTS, Pro5-aDG cells, AlphaScreen; actives 0.22% (n = 360,000); alpha-DG glycosylation AlphaScreen (IIH6); 0% Pro5, 100% B10-LARGE cell signal; AID 624168, 2012; activation, % at 10 µM;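 active means activation of at least 8% versus controls, or a plate z-score of at least 8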;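 further: Pro5 are CHO cells carrying HIG-tagged alpha-DG that lacks glycosylation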
# ADAM17 inh – ADAM17 inhibitors, primary screen, biochemical, QFRET. Disintegrin and metalloproteinase domain-containing protein 17 (Homo sapiens), P78536. recombinant ADAM17, EDANS/DABCYL FRET peptide cleavage. inhibition, % at 6.95 µM. actives 0.83% (n = 370,000). AID 720648, 2013;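 active means inhibition above the mean of compounds lying between control limits plus 3 SD, set per campaign, cut at about 8.5% in these data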;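 further: 0% = DMSO-only wells as the low control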
# V-ATPase pHluor – regulators of yeast V-ATPase proton pumping, primary screen, pHLuorin cytosolic pH fluorescence. response, % at 10 µM. actives 0.37% (n = 350,000). S. cerevisiae. AID 504577, 2011; in the data active means response mostly above about 7.3%, no sharp cut-off; inactive means mostly below about 5.4%; further: actives read high
# ADAM10 inh – human ADAM10 inhibitors, primary screen, biochemical, QFRET, HTS; Disintegrin and metalloproteinase domain-containing protein 10 (Homo sapiens), O14672; recombinant ADAM10, EDANS/DABCYL FRET peptide cleavage, 3 h; inhibition, % at 7 µM; actives 0.62% (n = 370,000); AID 720582, 2013;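 active means inhibition above a per-campaign cutoff equal to the mean of compounds falling between control-based bounds plus 3 SD, cut at about 20% in these data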;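 further: 0% = DMSO wells while the 100% control is not disclosed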
# Target sequence (O14672 214-748 limits assumed): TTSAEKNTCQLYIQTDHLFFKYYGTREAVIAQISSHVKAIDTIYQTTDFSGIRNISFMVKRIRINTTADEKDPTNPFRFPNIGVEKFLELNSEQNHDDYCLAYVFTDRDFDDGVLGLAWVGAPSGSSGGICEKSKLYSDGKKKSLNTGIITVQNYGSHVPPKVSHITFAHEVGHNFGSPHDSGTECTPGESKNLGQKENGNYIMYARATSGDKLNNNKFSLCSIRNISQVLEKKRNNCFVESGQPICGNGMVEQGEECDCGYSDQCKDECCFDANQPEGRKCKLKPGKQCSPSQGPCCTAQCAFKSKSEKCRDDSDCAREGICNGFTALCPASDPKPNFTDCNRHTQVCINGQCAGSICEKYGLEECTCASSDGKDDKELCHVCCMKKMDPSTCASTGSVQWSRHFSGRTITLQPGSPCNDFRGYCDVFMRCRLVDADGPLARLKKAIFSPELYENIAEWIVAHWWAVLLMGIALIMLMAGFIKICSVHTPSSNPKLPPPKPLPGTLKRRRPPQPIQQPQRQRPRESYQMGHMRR
# MPTP counter – fluorescence retest of MPTP screen hits in isolated mitochondria, single concentration. shares compounds with MPTP block. membrane potential, Rhodamine 123 fluorescence. inhibition, % at 10 µM. actives 78% (n = 5,000). AID 624504, 2012; in the data active means inhibition above about 22%;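 further: 0% = DMSO vehicle and 100% = positive control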
# MPTP swell DR – mitochondrial permeability transition pore inhibitors, dose response, biochemical, absorbance, uHTS hits; shares compounds with MPTP block; isolated mitochondria swelling; IC50, µM; actives 58% (n = 780); in the data active means IC50 below about 20 µM
# MPTP cs DR – fluorescent counter-screen in isolated mitochondria, dose response, counter-screen for MPTP inhibitor project, biochemical, fluorescence, uHTS hits | actives 49% (n = 780) | isolated mitochondria counterscreen, fluorescence read-out | shares compounds with MPTP block | IC50, µM; in the data active means IC50 below about 80 µM
# Numbers without * were called inactive; i = inactive; x = no result given. An excerpt weighted towards active compounds, which were near 3.1% of everything screened.
SMILES,MPTP block,Hep lipid drop,aDG glyco act,ADAM17 inh,V-ATPase pHluor,ADAM10 inh,MPTP counter,others
CC1CN(C(=O)C(C)Sc2nc3ccccc3s2)CC(C)O1 (stereo unspecified),6.0,x,-0.1,0.5,-1.2,3.4,x,
O=C(c1cc(COc2ccc3ncccc3c2)on1)N1CCCCCC1,98.5*,-4.4,1.4,-3.2,1.5,-12.9,100.6*,
CCN1/C(=C/c2ccc3cc(C)ccc3[n+]2CC)Sc2cc(C)ccc21,98.3*,-87.9,2.5,-4.0,7.3,-3.6,103.1*,
COc1ccccc1CNc1nc(NCc2ccccc2OC)c2sccc2n1,85.2*,x,1.4,1.2,x,-3.2,114.6*,
C=CCN1C(=O)[C@@H](CC(=O)NCCCC)[C@]2(C(=O)OCC)CCCCC/C=C/12,x,x,x,-0.8,x,-68.7,x,
CN(C)c1ccc(/C=C/C=C2/SC(=S)N(c3ccccc3)C2=O)cc1,57.9*,x,-0.2,5.4,0.9,1.3,-23.5,
Cc1cc(C)nc(SCC(=O)N/N=C/C=C/c2ccccc2)n1,2.8,19.0,0.0,2.0,-3.2,7.0,x,
C=CCN1C(=O)[C@@H](CC(=O)NCCCOC)[C@]2(C(=O)OCC)CCCCC/C=C/12,x,x,x,-0.3,x,1.5,x,
O=c1cc(CO)oc(C(Nc2ccccn2)c2ccc(C(F)(F)F)cc2)c1O (stereo unspecified),68.4*,x,-0.1,5.7,-9.2,4.5,-13.6,MPTP swell DR=11.3*;MPTP cs DR=>80
CN1CCN(c2ccc3c(c2)Oc2ccccc2CN(Cc2cn(Cc4ccc(C(F)(F)F)cc4)nn2)S3(=O)=O)CC1,x,x,x,4.5,x,13.8,x,
COC(=O)[C@H](C(C)C)N(CCCc1cn(Cc2ccccc2)nn1)S(=O)(=O)c1ccccc1Br,x,x,x,4.7,x,9.8,x,
Cc1cc(NC(=O)CSc2nc(-c3ccc(Cl)cc3)cs2)no1,5.4,0.6,0.1,-3.4,-0.5,-4.5,x,
CCOc1ccc(NC(=O)c2ccc(F)c(S(=O)(=O)N3CCCC3)c2)cc1,1.1,x,2.2,-1.7,x,-4.8,x,
CCSc1nnc(NC(=O)NC(CC)(C(F)(F)F)C(F)(F)F)s1,88.2*,x,0.4,-3.5,x,4.0,102.0*,
O=C(CSc1nnc(CNC(=O)c2cccs2)o1)c1ccc(Cl)cc1,77.2*,-8.4,1.3,0.4,-3.6,8.0,30.4*,
COc1cccc(NC(=O)CN(C)C(=O)CC2Sc3ccccc3NC2=O)c1 (stereo unspecified),1.2,x,0.2,-1.1,-3.1,-7.2,x,
COc1ccc(-c2ccc(C(=O)NCc3ccncc3)c3occc23)c(C)c1,92.5*,x,5.1,-41.8,x,-152.2,112.5*,
COc1ccc(-c2cc3ccccc3n2CC(O)CNCCO)cc1 (stereo unspecified),53.8*,x,0.5,-7.5,-4.0,-21.5,-18.3,MPTP swell DR=10.2*;MPTP cs DR=>80
O=C1NC(=O)/C(=C/c2ccc(O)cc2)S1,0.0,27.1,-0.4,-0.8,-0.7,-9.1,x,
CCOC(=O)c1ccc(N/N=C/c2cc(Br)cc([N+](=O)[O-])c2O)cc1,74.4*,0.7,-0.6,-0.9,2.1,12.7,21.4*,
C[C@H](NC(=O)c1[nH]cnc1C(=O)Nc1ccc(CNC(=O)OC(C)(C)C)cc1)C(=O)OCc1ccccc1,0.5,8.0,0.5,0.7,-3.8,2.8,x,
Nc1nc2ccccc2cc1C(=O)NCc1ccc(-c2ccccc2)cc1,105.8*,x,0.9,-11.6,x,-47.2,102.9*,
CCCC1CCC2(CCC(=O)N2CCC#N)CC1 (stereo unspecified),x,x,x,-1.4,x,0.3,x,
NC1=NC[C@H](Cc2ccc(O)cc2)N1CCC12CC3CC(CC(C3)C1)C2,50.4*,27.3,0.1,1.1,-4.7,4.1,0.6,
CCCCNC(=S)Nc1ccc(C(F)(F)F)cc1,101.9*,-6.3,0.2,1.9,-0.4,1.2,82.3*,
SMILES,MPTP block,Hep lipid drop,aDG glyco act,ADAM17 inh,V-ATPase pHluor,ADAM10 inh,MPTP counter,others
O=C(Nc1ccc(F)cc1)c1ccc2ncsc2c1,-0.2,-1.2,0.2,-4.2,-6.0,-7.6,x,
CC(=O)c1ccc(NC(=O)Nc2ccc(Br)cc2C)cc1,89.8*,1.7,0.6,-3.7,2.3,-7.2,96.5*,
O=[N+]([O-])c1cc([N+](=O)[O-])c2cccnc2c1Oc1ccccc1O,69.8*,22.8,0.5,3.2,-2.8,1.7,79.5*,
O=C(Nc1ccc(Cl)c(Cl)c1)C1=Cc2ccccc2OC1,88.6*,6.0,-0.1,7.0,-2.2,13.1,91.5*,
OC(COc1ccc2cc(Br)ccc2c1)CN1CCCC1 (stereo unspecified),87.6*,-26.4,4.7*,-1.8,-1.6,1.5,-6.2,MPTP swell DR=9.43*;MPTP cs DR=>80
COc1ccccc1CNc1nc(NCc2cccs2)nc2ccsc12,77.6*,x,1.8,-0.2,x,0.2,92.5*,
Cc1ccc(-n2ncc3c(N4CCN(c5ccccc5)CC4)ncnc32)c(C)c1,51.4*,x,0.4,-2.5,-9.2,3.8,33.5*,
CCNC(=S)Nc1cccc([N+](=O)[O-])c1,x,0.1,x,x,x,x,x,
O=C(Nc1ccc(Cl)cc1)Nc1nnc(CSCc2ccccc2)s1,96.7*,1.4,-0.6,-0.1,6.0,3.1,59.8*,
C=CCNC(=O)CN(C(=O)Cc1ccc(Cl)cc1)c1cccc(Br)c1,x,x,x,4.3,x,8.1,x,
Cc1cnc(NC(=O)Nc2ccc(Cl)cc2)s1,82.3*,26.4,-0.1,8.4,0.2,16.1,86.0*,
COc1ccc(CCc2nnc(CCC(=O)N(C)Cc3ccnc4ccccc34)o2)cc1,79.4*,-19.1,1.0,0.0,-1.9,0.6,30.4*,
CC1CC(C)CN(Cc2nc(N)nc(Nc3ccccc3)n2)C1 (stereo unspecified),-6.7,x,-0.1,-2.0,1.8,-5.0,x,
CCOC(=O)N1CCN(c2ncnc3c2[nH]c2ccc(F)cc23)CC1,98.4*,x,5.9*,-35.9,-3.3,-109.1,84.3*,
O=C(C1CCCN1S(=O)(=O)c1ccc([N+](=O)[O-])cc1)N1CCN(c2ccccc2)CC1 (stereo unspecified),x,x,x,3.1,x,-13.4,x,
COc1ccc(OC)c(-c2cc(C3CCN(c4cc(Cl)nc(N)n4)CC3)[nH]n2)c1,24.2,x,4.4,0.1,1.7,4.5,x,
O=C(c1ccc(CS(=O)c2cccc(Cl)c2)o1)N1CCN(C2CCCCC2)CC1 (stereo unspecified),-0.7,-0.7,0.5,-3.5,-5.2,-1.3,x,
C#CCN(C1CC1)S(=O)(=O)c1ccccc1Br,x,x,x,0.8,x,5.8,x,
Cc1cccc(C(=O)Nc2ccccc2SCC(=O)Nc2ccc(C)c(Cl)c2)c1,89.8*,-7.8,-0.3,0.1,0.8,3.3,82.5*,
